What all share (assay type): cell-based
For assay [1], the system named is 92.1 cells (GNAQ Q209L mutation). The assay is described as follows: Cell proliferation inhibition assay. The note with it: 72 h, read-out: Antiproliferation (IC50, μmol/L) 92.1. The method, boiled down: (§1)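 Uveal melanoma cells were grown in RPMI-1640 with 10% FBS at 37 °C, 5% CO2. They were resuspended at 3 × 10^3 cells/mL, seeded and left overnight. Cells were exposed to a concentration series of test compound for 72 h. CCK-8 was added for 2–4 h and absorbance read at 450 nm. IC50 values were fitted from the curves and reported as mean ± SEM, n = 3.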

For assay [2], the system named is MP41 cells (GNA11 Q209L mutation). The assay is described as follows: Cell proliferation inhibition assay. The conditions noted are these: MP41, 72 h, read-out: Antiproliferation (IC50, μmol/L) MP41. In a few lines: as §1
The subject of the next assay is Gαq/11. The assay is described as follows: IP1 accumulation assay. The note with it: CHO-M1 cells, mean ± SEM (n = 3).

Take `CC[C@H](C)[C@H](N)C(=O)N1CCn2cc(-c3ccccn3)nc2[C@@H]1CC1CCCCC1` [GQ220]: the IC50 in assay [1] and in assay [2] was over 40 µmol/L each time. In addition, the “IP1 inhibition at 10 μmol/L” value in the assay with Gαq/11 is 20.8 ± 1.1%.
With `CC[C@H](C)[C@H](N)C(=O)N1CCn2cc(-c3cccnc3)nc2[C@@H]1CC1CCCCC1` [GQ221], the IC50 in assay [1] and in assay [2] was over 40 µmol/L each time. The “IP1 inhibition at 10 μmol/L” value in the assay on Gαq/11 is on record as 20.0 ± 0.6%.
As for `CC[C@H](C)[C@H](N)C(=O)N1CCn2cc(-c3ccncc3)nc2[C@@H]1CC1CCCCC1` [GQ222], the IC50 in assay [1] and in assay [2] was over 40 µmol/L throughout. Further, the “IP1 inhibition at 10 μmol/L” value with Gαq/11 is given as 27.0 ± 5.2%.
As to `CC[C@H](C)[C@H](N)C(=O)N1CCn2cc(-c3ccco3)nc2[C@@H]1CC1CCCCC1` [GQ223], the IC50 in assay [1] and in assay [2] was over 40 µmol/L in each case. Moreover, in the assay with Gαq/11, the “IP1 inhibition at 10 μmol/L” value was determined as 16.6 ± 1.2%.
For the compound `CC[C@H](C)[C@H](N)C(=O)N1CCn2cc(-c3ccoc3)nc2[C@@H]1CC1CCCCC1` [GQ224], the IC50 in assay [1] and in assay [2] was over 40 µmol/L each time. Also, in the assay with Gαq/11, the “IP1 inhibition at 10 μmol/L” value worked out at 31.5 ± 6.0%.
Regarding `CC[C@H](C)[C@H](N)C(=O)N1CCn2cc(-c3cccs3)nc2[C@@H]1CC1CCCCC1` [GQ225], the values for the IC50 in assay [1] and in assay [2] were 18.8 ± 1.7 µmol/L and 25.3 ± 0.9 µmol/L, respectively. Also, the “IP1 inhibition at 10 μmol/L” value in the assay on Gαq/11 is 28.7 ± 1.6%.
`CC[C@H](C)[C@H](N)C(=O)N1CCn2cc(-c3nccs3)nc2[C@@H]1CC1CCCCC1` [GQ226]: the IC50 in assay [1] and in assay [2] was over 40 µmol/L each time. Also, the “IP1 inhibition at 10 μmol/L” value in the assay on Gαq/11 is given as 29.5 ± 3.0%.
With `CC[C@H](C)[C@H](N)C(=O)N1CCn2cc(C3CCCCC3)nc2[C@@H]1CC1CCCCC1` [GQ227], the IC50 in assay [1] worked out at 21.6 ± 0.6 µmol/L; in assay [2] it was 21.2 ± 0.5 µmol/L. The “IP1 inhibition at 10 μmol/L” value in the assay on Gαq/11 came to 18.4 ± 0.9%.
Taken in the same sequence, the figures for `CC[C@H](C)[C@H](N)C(=O)N1CCn2cc(C3=CCCCC3)nc2[C@@H]1CC1CCCCC1` [GQ228] were 19 ± 0.6 µmol/L, 11 ± 0.1 µmol/L and 24.8 ± 1.5%.
Consider `CC[C@H](C)[C@H](N)C(=O)N1CCn2cc(C3CCCC3)nc2[C@@H]1CC1CCCCC1` [GQ229], for which the IC50 in assay [1] and in assay [2] was over 40 µmol/L throughout. Besides, in the assay on Gαq/11, the “IP1 inhibition at 10 μmol/L” value came out at 15.8 ± 1.8%.
Turning to `CC[C@H](C)[C@H](N)C(=O)N1CCn2cc(C3CCNCC3)nc2[C@@H]1CC1CCCCC1` [GQ230], the IC50 in assay [1] and in assay [2] was over 40 µmol/L in each case. Further, the “IP1 inhibition at 10 μmol/L” value in the assay on Gαq/11 was determined as 13.7 ± 0.6%.
With `CC[C@H](C)[C@H](N)C(=O)N1CCn2cc(C3CCOCC3)nc2[C@@H]1CC1CCCCC1` [GQ231], the IC50 in assay [1] and in assay [2] was over 40 µmol/L throughout. The “IP1 inhibition at 10 μmol/L” value in the assay with Gαq/11 is given as 20.6 ± 2.1%.
`CC[C@H](C)[C@H](N)C(=O)N1CCn2cc(C3CCC(C)(C)CC3)nc2[C@@H]1CC1CCCCC1` [GQ232]: the IC50 in assay [1] was found to be 16.1 ± 1 µmol/L; in assay [2] it was 19.8 ± 0.1 µmol/L. Further, the “IP1 inhibition at 10 μmol/L” value in the assay on Gαq/11 is 10.9 ± 0.7%.
`CC[C@H](C)[C@H](N)C(=O)N1CCn2cc(C3CCC(F)(F)CC3)nc2[C@@H]1CC1CCCCC1` [GQ233]: the IC50 in assay [1] and in assay [2] was over 40 µmol/L in each case. Also, the “IP1 inhibition at 10 μmol/L” value with Gαq/11 was found to be 22.2 ± 1.9%.
Take `CC[C@H](C)[C@H](N)C(=O)N1CCn2cc(C(C)C)nc2[C@@H]1CC1CCCCC1` [GQ234]: the IC50 in assay [1] and in assay [2] was over 40 µmol/L throughout. In the assay with Gαq/11, the “IP1 inhibition at 10 μmol/L” value came out at 10.8 ± 1.4%.
For the compound `CCc1cn2c(n1)[C@H](CC1CCCCC1)N(C(=O)[C@@H](N)[C@@H](C)CC)CC2` [GQ235], the IC50 in assay [1] and in assay [2] was over 40 µmol/L in each case. Also, the “IP1 inhibition at 10 μmol/L” value in the assay on Gαq/11 is 22.3 ± 1.3%.
With `CC[C@H](C)[C@H](N)CN1CCn2cc(-c3ccccc3)nc2[C@@H]1CC1CCCCC1` [GQ236], the IC50 in assay [1] came to 9.3 ± 0.5 µmol/L; in assay [2] it was 10.1 ± 0.2 µmol/L. In addition, the “IP1 inhibition at 10 μmol/L” value in the assay with Gαq/11 is 48.4 ± 2.4%.
Taken in the same sequence, the figures for `CC(C)C[C@H](N)CN1CCn2cc(-c3ccccc3)nc2[C@@H]1CC1CCCCC1` [GQ237] were 5.8 ± 0.1 µmol/L, 4 ± 1.3 µmol/L and 43.0 ± 3.3%.
For the compound `CC(C)[C@H](N)CN1CCn2cc(-c3ccccc3)nc2[C@@H]1CC1CCCCC1` [GQ238], the results for the IC50 in assay [1] and in assay [2] were 7.3 ± 0.7 µmol/L and 6.2 ± 0.7 µmol/L, respectively. Also, the “IP1 inhibition at 10 μmol/L” value in the assay on Gαq/11 turned out to be 34.4 ± 1.7%.
Taken in the same sequence, the figures for `C[C@H](N)CN1CCn2cc(-c3ccccc3)nc2[C@@H]1CC1CCCCC1` [GQ239] were 11.6 ± 0.6 µmol/L, 6 ± 0.6 µmol/L and 50.2 ± 5.2%.
On to `NCCN1CCn2cc(-c3ccccc3)nc2[C@@H]1CC1CCCCC1` [GQ240], for which the IC50 in assay [1] was determined as 9.6 ± 0.6 µmol/L; in assay [2], 7.4 ± 0.3 µmol/L. In the assay on Gαq/11, the “IP1 inhibition at 10 μmol/L” value was 22.5 ± 4.2%.
Taken in the same sequence, the figures for `CC[C@H](N)CN1CCn2cc(-c3ccccc3)nc2[C@@H]1CC1CCCCC1` [GQ241] were 6.6 ± 0.2 µmol/L, 5.9 ± 0.5 µmol/L and 31.3 ± 9.0%.
Taken in the same sequence, the figures for `CCC[C@H](N)CN1CCn2cc(-c3ccccc3)nc2[C@@H]1CC1CCCCC1` [GQ242] were 4.7 ± 0.4 µmol/L, 5 ± 0.1 µmol/L and 41.0 ± 6.0%.
For the compound `CC(C)(C)[C@H](N)CN1CCn2cc(-c3ccccc3)nc2[C@@H]1CC1CCCCC1` [GQ243], the figures for the IC50 in assay [1] and in assay [2] were 9.6 ± 0.7 µmol/L and 5.7 ± 0.7 µmol/L, respectively. Also, the “IP1 inhibition at 10 μmol/L” value with Gαq/11 was found to be 41.6 ± 5.8%.
As for `N[C@@H](CC1CCCCC1)CN1CCn2cc(-c3ccccc3)nc2[C@@H]1CC1CCCCC1` [GQ244], the IC50 in assay [1] was determined as 9 ± 1.3 µmol/L; in assay [2], 5.6 ± 0.3 µmol/L. In addition, the “IP1 inhibition at 10 μmol/L” value in the assay on Gαq/11 turned out to be 45.8 ± 10.5%.
In the case of `N[C@H](CN1CCn2cc(-c3ccccc3)nc2[C@@H]1CC1CCCCC1)C1CCCCC1` [GQ245], the values for the IC50 in assay [1] and in assay [2] were 5.7 ± 0.1 µmol/L and 5 ± 0.3 µmol/L, respectively. The “IP1 inhibition at 10 μmol/L” value with Gαq/11 stood at 46.8 ± 8.6%.
As for `N[C@H](CS)CN1CCn2cc(-c3ccccc3)nc2[C@@H]1CC1CCCCC1` [GQ246], the IC50 in assay [1] was 15.8 ± 1 µmol/L; in assay [2], 14.9 ± 0.8 µmol/L. Also, in the assay with Gαq/11, the “IP1 inhibition at 10 μmol/L” value worked out at 40.4 ± 7.0%.
With `CSCC[C@H](N)CN1CCn2cc(-c3ccccc3)nc2[C@@H]1CC1CCCCC1` [GQ247], the IC50 in assay [1] was 6 ± 0.3 µmol/L; in assay [2], 5.6 ± 0.2 µmol/L. The “IP1 inhibition at 10 μmol/L” value in the assay with Gαq/11 amounted to 44.5 ± 3.4%.
Taken in the same sequence, the figures for `N[C@H](CO)CN1CCn2cc(-c3ccccc3)nc2[C@@H]1CC1CCCCC1` [GQ248] were 10.9 ± 0.5 µmol/L, 7.9 ± 0.7 µmol/L and 49.7 ± 9.5%.
In the case of `C[C@H](O)[C@H](N)CN1CCn2cc(-c3ccccc3)nc2[C@@H]1CC1CCCCC1` [GQ249], the IC50 in assay [1] was determined as 11.4 ± 0.3 µmol/L; in assay [2], 5.8 ± 0.6 µmol/L. In addition, in the assay with Gαq/11, the “IP1 inhibition at 10 μmol/L” value is 44.1 ± 3.0%.
Taken in the same sequence, the figures for `N[C@@H](CCO)CN1CCn2cc(-c3ccccc3)nc2[C@@H]1CC1CCCCC1` [GQ250] were 10.4 ± 0.2 µmol/L, 6.9 ± 1 µmol/L and 41.8 ± 2.7%.
Taken in the same sequence, the figures for `N[C@@H](CCCO)CN1CCn2cc(-c3ccccc3)nc2[C@@H]1CC1CCCCC1` [GQ251] were 12.6 ± 0.7 µmol/L, 7.4 ± 0.8 µmol/L and 51.2 ± 4.9%.
Taken in the same sequence, the figures for `NCC[C@H](N)CN1CCn2cc(-c3ccccc3)nc2[C@@H]1CC1CCCCC1` [GQ252] were 3.5 ± 0.3 µmol/L, 5.2 ± 0.7 µmol/L and 35.9 ± 7.3%.
Turning to `NCCC[C@H](N)CN1CCn2cc(-c3ccccc3)nc2[C@@H]1CC1CCCCC1` [GQ253], the IC50 in assay [1] amounted to 9.7 ± 0.4 µmol/L; in assay [2], 9.2 ± 0.6 µmol/L. Also, the “IP1 inhibition at 10 μmol/L” value in the assay with Gαq/11 worked out at 32.4 ± 1.0%.
Taken in the same sequence, the figures for `NCCCC[C@H](N)CN1CCn2cc(-c3ccccc3)nc2[C@@H]1CC1CCCCC1` [GQ254] were 11.2 ± 0.7 µmol/L, 8 ± 0.6 µmol/L and 44.2 ± 0.3%.
As for `N=C(N)NCCC[C@H](N)CN1CCn2cc(-c3ccccc3)nc2[C@@H]1CC1CCCCC1` [GQ255], the IC50 in assay [1] and in assay [2] was over 40 µmol/L in each case. Moreover, in the assay on Gαq/11, the “IP1 inhibition at 10 μmol/L” value is on record as 27.7 ± 6.7%.
With `N[C@@H](Cc1ccc(O)cc1)CN1CCn2cc(-c3ccccc3)nc2[C@@H]1CC1CCCCC1` [GQ256], the IC50 amounted to 8.7 ± 0.7 µmol/L in assay [1] and 9 ± 1.2 µmol/L in assay [2]. The “IP1 inhibition at 10 μmol/L” value in the assay with Gαq/11 came to 47.6 ± 5.0%.
Taken in the same sequence, the figures for `N[C@@H](Cc1c[nH]c2ccccc12)CN1CCn2cc(-c3ccccc3)nc2[C@@H]1CC1CCCCC1` [GQ257] were 9.6 ± 0.5 µmol/L, 6 ± 0.3 µmol/L and 33.2 ± 1.3%.
Taken in the same sequence, the figures for `N[C@@H](Cc1ccccc1)CN1CCn2cc(-c3ccccc3)nc2[C@@H]1CC1CCCCC1` [GQ258] were 11.6 ± 1.4 µmol/L, 7.9 ± 1.5 µmol/L and 48.3 ± 6.5%.
Taken in the same sequence, the figures for `N[C@@H](Cc1c[nH]cn1)CN1CCn2cc(-c3ccccc3)nc2[C@@H]1CC1CCCCC1` [GQ259] were 10.7 ± 0.8 µmol/L, 5.8 ± 0.6 µmol/L and 36.3 ± 0.9%.
`c1ccc(-c2cn3c(n2)[C@H](CC2CCCCC2)N(C[C@@H]2CCCN2)CC3)cc1` [GQ260]: the figures for the IC50 in assay [1] and in assay [2] were 11.6 ± 1.2 µmol/L and 6.7 ± 0.6 µmol/L, respectively. The “IP1 inhibition at 10 μmol/L” value in the assay with Gαq/11 turned out to be 53.4 ± 7.0%.
On to `c1ccc(-c2cn3c(n2)[C@H](CC2CCCCC2)N(C[C@@H]2CCCCN2)CC3)cc1` [GQ261], for which the IC50 in assay [1] worked out at 11 ± 0.5 µmol/L; in assay [2], 6.2 ± 0.8 µmol/L. The “IP1 inhibition at 10 μmol/L” value in the assay with Gαq/11 amounted to 27.0 ± 5.1%.

The values are drawn from publication PMC9366314 (Acta Pharmaceutica Sinica. B, 2022).
